Source: PubChem BioAssay
MT1-MMP act inh: inhibitors of human MT1-MMP activation; P50281; HT1080 RFP-PRO-GFP cells, GFP/RFP ratio fluorescence, overnight; percent of plate control window, DMSO zero; GFP/RFP ratio change, % at 20 µM; 0.061% of 360,000 active; AID 651647;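 active = GFP/RFP ratio change of at least 30% with cell ATP level not reduced by more than half and red fluorescence within 50% of control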
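Material: RFP-PRO-GFP reporter HT1080 cells. Dosing: single-point 20 µM compound, 1% DMSO. Controls: DMSO and RFP-L50D-GFP cell wells. Timing: cells overnight before dosing, compound overnight, 37 °C, 5% CO2. Measure: GFP/RFP fluorescence ratio.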
Tn6 DDE FP: inhibitors of Tn6 peptide binding to human fibrin DD(E); Fibrin DD(E) TRITC-Tn6 fluorescence polarization displacement; 0.21% of 370,000 active; inhibition, % at 8.3 µM; P02675;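 active = inhibition above a per-campaign cutoff: mean of compounds within control limits plus 3 SD, cut at about 15% in these data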
DDE Tn7 FP inh: disrupts Tn7 cyclic peptide binding to fibrin D-Dimer-E complex; AID 720508; 0.13% of 370,000 active; P02675; inhibition, % at 8.3 µM; FP displacement of FITC-Tn7 peptide from fibrin DD(E); 0% = median of compound wells per plate;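 active = inhibition above the mean of compounds falling within the control limits plus 3 SD of them, cut at about 14% in these data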
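Assay system: Fibrin-DD(E) protein isolated from polymerized human fibrin clots; read-out basis: percent inhibition; medium: Tris/NaCl/CaCl2 buffer, pH 7.8; signal: FP measurement; incubation: 10 min plus 3 h, room temperature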
proKLK7 act: activators of human kallikrein-7 zymogen. 0.9% of 370,000 active. P49862. activation, % at 7 µM. AID 652039. purified proKLK7, EDANS-DABCYL substrate fluorescence; 100% is mature enzyme control, 0% vehicle;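 active = activation above the mean of all tested compounds plus 3 SD, computed per campaign excluding outliers beyond control limits, cut at about 13% in these data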
SKN-1 inh: inhibitors of C. elegans SKN-1; C. elegans VP596 Pgst-4::GFP/RFP ratio, acrylamide-induced, 24 h; inhibition, % at 21.8 µM; 0.49% of 360,000 active; AID 624304;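 active = interference check ratio from 0.5 to 1.5 plus GFP to RFP signal ratio inhibition reaching or exceeding a fixed threshold, cut at about 30% in these data, passing the limit was not always enough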
Neddylation inh: cullin neddylation inhibition | P61081+Q13564 | TR-FRET cullin neddylation, biochemical | calls only at 25 µM | 0.58% of 360,000 active | AID 651699; in the data active = inhibition above about 36%
Target sequence (P61081 whole entry, looked up): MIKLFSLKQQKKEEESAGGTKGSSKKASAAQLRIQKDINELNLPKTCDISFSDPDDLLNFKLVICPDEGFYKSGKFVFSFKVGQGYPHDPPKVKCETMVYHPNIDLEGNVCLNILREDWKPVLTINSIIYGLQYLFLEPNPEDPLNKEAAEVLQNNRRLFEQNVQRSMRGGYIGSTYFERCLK
Target sequence (Q13564 whole entry, looked up): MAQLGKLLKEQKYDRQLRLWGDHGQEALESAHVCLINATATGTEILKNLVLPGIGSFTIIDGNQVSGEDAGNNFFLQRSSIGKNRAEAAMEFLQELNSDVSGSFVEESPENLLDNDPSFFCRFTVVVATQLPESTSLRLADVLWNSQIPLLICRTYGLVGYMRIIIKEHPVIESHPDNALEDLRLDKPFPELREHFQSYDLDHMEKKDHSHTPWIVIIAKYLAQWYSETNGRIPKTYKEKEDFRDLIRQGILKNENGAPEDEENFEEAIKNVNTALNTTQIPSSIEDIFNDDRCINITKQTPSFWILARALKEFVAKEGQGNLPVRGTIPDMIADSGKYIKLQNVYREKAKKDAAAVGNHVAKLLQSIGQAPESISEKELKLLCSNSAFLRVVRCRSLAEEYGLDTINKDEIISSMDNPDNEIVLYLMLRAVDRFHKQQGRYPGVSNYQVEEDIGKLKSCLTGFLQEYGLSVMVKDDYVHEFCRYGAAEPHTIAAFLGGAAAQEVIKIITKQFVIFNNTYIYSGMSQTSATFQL
A number is an active result; ! = a repeat was not active. A selection: hits, their analogues and other compounds. The true share with any hit is near 2.2%.

What do the screens show for `O=[N+]([O-])c1ccccc1Oc1ncccc1[N+](=O)[O-]`?
MT1-MMP act inh: inactive; Tn6 DDE FP: inactive; DDE Tn7 FP inh: inactive; proKLK7 act: inactive; SKN-1 inh: inactive; Neddylation inh: inactive

How did Fc1ccc(OCc2nc(-c3cccs3)no2)cc1 do in these assays?
MT1-MMP act inh: inactive; Tn6 DDE FP: inactive; DDE Tn7 FP inh: inactive; proKLK7 act: inactive; SKN-1 inh: 38.6; Neddylation inh: inactive

Results for O=[N+]([O-])c1cc(CN2CCCC2)ccc1Sc1ccc(Cl)cc1 ?
MT1-MMP act inh: inactive; Tn6 DDE FP: inactive; DDE Tn7 FP inh: inactive; proKLK7 act: inactive; SKN-1 inh: 51.9; Neddylation inh: inactive

How did CCNC(=O)NC(=O)COC(=O)CNC(=O)COc1ccccc1 do in these assays?
MT1-MMP act inh: inactive; Tn6 DDE FP: inactive; DDE Tn7 FP inh: inactive; proKLK7 act: inactive; SKN-1 inh: inactive; Neddylation inh: inactive

Results for CSc1nc2sc3c(c2c(=O)n1C)CCC(C)C3 (stereo unspecified) ?
MT1-MMP act inh: inactive; Tn6 DDE FP: inactive; DDE Tn7 FP inh: inactive; proKLK7 act: inactive; SKN-1 inh: inactive; Neddylation inh: inactive

Results for CSC(=NCCCN1CCOCC1)NS(=O)(=O)c1cccs1 ?
MT1-MMP act inh: inactive; Tn6 DDE FP: inactive; DDE Tn7 FP inh: inactive; proKLK7 act: inactive; SKN-1 inh: 43.3!; Neddylation inh: inactive

How did CCc1nnc(NC(=O)CSc2nnc(COc3cccc(C)c3)o2)s1 do in these assays?
MT1-MMP act inh: inactive; Tn6 DDE FP: inactive; DDE Tn7 FP inh: inactive; proKLK7 act: inactive; SKN-1 inh: 54; Neddylation inh: inactive

Results for O=C(Nc1ccc(Br)cc1Br)C1CC(=O)N(Cc2ccccc2)C1 (stereo unspecified) ?
MT1-MMP act inh: inactive; Tn6 DDE FP: inactive; DDE Tn7 FP inh: inactive; proKLK7 act: inactive; SKN-1 inh: inactive; Neddylation inh: inactive

How did COc1cccc(N2CCN(Cc3nc(N)nc(Nc4ccccc4)n3)CC2)c1 do in these assays?
MT1-MMP act inh: inactive; Tn6 DDE FP: inactive; DDE Tn7 FP inh: inactive; proKLK7 act: inactive; SKN-1 inh: inactive; Neddylation inh: inactive

How did O=C(NN1C(=O)c2ccccc2NC1c1ccccn1)c1ccccc1 (stereo unspecified) do in these assays?
MT1-MMP act inh: inactive; Tn6 DDE FP: inactive; DDE Tn7 FP inh: inactive; proKLK7 act: inactive; SKN-1 inh: inactive; Neddylation inh: active

Results for COc1ccc(C)cc1S(=O)(=O)N1CCN(S(=O)(=O)c2cc(C)ccc2OC)CC1 ?
MT1-MMP act inh: inactive; Tn6 DDE FP: inactive; DDE Tn7 FP inh: inactive; proKLK7 act: inactive; SKN-1 inh: inactive; Neddylation inh: inactive

Results for COc1ccc(OCC(=O)NNC(=O)c2cc3ccccc3o2)cc1 ?
MT1-MMP act inh: inactive; Tn6 DDE FP: inactive; DDE Tn7 FP inh: inactive; proKLK7 act: inactive; SKN-1 inh: inactive; Neddylation inh: inactive

Results for CCOC(=O)Oc1ccc2c(=O)c(Oc3cc(C)cc(C)c3)coc2c1 ?
MT1-MMP act inh: inactive; Tn6 DDE FP: inactive; DDE Tn7 FP inh: inactive; proKLK7 act: 35.9; SKN-1 inh: inactive

What do the screens show for `CC(C)(C)/C(COc1ccccc1[N+](=O)[O-])=N/O`?
MT1-MMP act inh: inactive; Tn6 DDE FP: inactive; DDE Tn7 FP inh: inactive; proKLK7 act: inactive; SKN-1 inh: inactive; Neddylation inh: inactive

How did C=CCSC1=Nc2cc(OC)c(OC)cc2C2=NC(=O)CN12 do in these assays?
MT1-MMP act inh: inactive; Tn6 DDE FP: inactive; DDE Tn7 FP inh: inactive; proKLK7 act: inactive; SKN-1 inh: inactive; Neddylation inh: inactive

Results for [O-]/[N+](=C\c1ccco1)c1ccc(Cl)cc1 ?
MT1-MMP act inh: inactive; Tn6 DDE FP: inactive; DDE Tn7 FP inh: inactive; proKLK7 act: inactive; SKN-1 inh: 35.7; Neddylation inh: inactive

How did N#C/C(=N\Nc1ccc([N+](=O)[O-])cc1)C(N)=S do in these assays?
MT1-MMP act inh: inactive; Tn6 DDE FP: inactive; DDE Tn7 FP inh: inactive; proKLK7 act: inactive; SKN-1 inh: 38.5; Neddylation inh: inactive

How did CC1SC(c2ccccc2)N(CC(O)c2ccc([N+](=O)[O-])cc2)C1=O (stereo unspecified) do in these assays?
MT1-MMP act inh: inactive; Tn6 DDE FP: inactive; DDE Tn7 FP inh: inactive; proKLK7 act: inactive; SKN-1 inh: inactive; Neddylation inh: inactive

Results for O=C1c2ccccc2C(=O)N1CCc1nc(-c2ccc(Cl)cc2)no1 ?
MT1-MMP act inh: inactive; Tn6 DDE FP: inactive; DDE Tn7 FP inh: inactive; proKLK7 act: inactive; SKN-1 inh: 48; Neddylation inh: inactive

What do the screens show for `COc1ccc(-c2cc(C(=O)N3CCN(c4ncccn4)CC3)c3ccccc3n2)cc1OC`?
MT1-MMP act inh: inactive; Tn6 DDE FP: inactive; DDE Tn7 FP inh: inactive; proKLK7 act: inactive; SKN-1 inh: inactive; Neddylation inh: active

Results for Cc1cc(-c2n[nH]c(=S)n2/N=C/c2ccc(Br)s2)n[nH]1 ?
MT1-MMP act inh: inactive; Tn6 DDE FP: inactive; DDE Tn7 FP inh: inactive; proKLK7 act: inactive; SKN-1 inh: inactive; Neddylation inh: inactive

What do the screens show for `CCN(CC)CCCNC(=O)c1cc2c(-c3cccc(OC)c3)nn(C)c2s1`?
MT1-MMP act inh: inactive; Tn6 DDE FP: inactive; DDE Tn7 FP inh: inactive; proKLK7 act: inactive; SKN-1 inh: inactive

Results for N/C(=N\OC(=O)CSc1ccccc1)c1ccc([N+](=O)[O-])cc1 ?
MT1-MMP act inh: inactive; Tn6 DDE FP: inactive; DDE Tn7 FP inh: inactive; proKLK7 act: inactive; SKN-1 inh: 54; Neddylation inh: inactive

How did Cc1cccn2c(=O)c(/C=C3\SC(=S)NC3=O)c(NCCCN3CCOCC3)nc12 do in these assays?
MT1-MMP act inh: inactive; Tn6 DDE FP: inactive; DDE Tn7 FP inh: inactive; proKLK7 act: inactive; SKN-1 inh: 52.4; Neddylation inh: inactive

Results for CC(OC(=O)c1ccccc1NCCO)C(=O)Nc1ccc(S(=O)(=O)N2CCOCC2)cc1 (stereo unspecified) ?
MT1-MMP act inh: inactive; Tn6 DDE FP: inactive; DDE Tn7 FP inh: inactive; proKLK7 act: inactive; SKN-1 inh: inactive

What do the screens show for `COc1cccc(-n2cnnn2)c1`?
MT1-MMP act inh: inactive; Tn6 DDE FP: inactive; DDE Tn7 FP inh: inactive; proKLK7 act: inactive; SKN-1 inh: 40.5; Neddylation inh: inactive

Results for CC(=O)Nc1ccc2c(c1)CCC2=O ?
MT1-MMP act inh: inactive; Tn6 DDE FP: inactive; DDE Tn7 FP inh: inactive; proKLK7 act: inactive; SKN-1 inh: inactive; Neddylation inh: inactive

Results for COc1cccc(NC(=O)CN(C)C(=O)Cc2ccc3c(c2)OCCO3)c1 ?
MT1-MMP act inh: inactive; Tn6 DDE FP: inactive; DDE Tn7 FP inh: inactive; proKLK7 act: inactive; SKN-1 inh: inactive; Neddylation inh: inactive

Results for COc1ccc(CCn2c(=N)c(C(=O)NCC3CCCO3)cc3c(=O)n4cccc(C)c4nc32)cc1 (stereo unspecified) ?
MT1-MMP act inh: inactive; Tn6 DDE FP: inactive; DDE Tn7 FP inh: inactive; proKLK7 act: inactive; SKN-1 inh: inactive; Neddylation inh: inactive
